Legend:
Assay type in all cases: functional
Set-up in all cases: scale not given: the % may be the effect or the level left
Rattus norvegicus [1] = experiment: Hypolipidemic activity in COBBS-CD rat assessed as reduction in serum sterol level at 0.3% administered with chow diet after 5 days relative to control
Rattus norvegicus [2] = experiment: Hypolipidemic activity in COBBS-CD rat assessed as reduction in serum triglyceride level at 0.3% administered with chow diet after 5 days relative to control
Rattus norvegicus [3] = experiment: Hypolipidemic activity in COBBS-CD rat assessed as reduction in serum triglyceride level at 0.1% administered with chow diet after 5 days relative to control
Procedure, shortened: (§1)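 The compound was given in ground chow at 0.1, 0.03 or 0.01% w/w (about 100, 30 and 10 mg/kg) to male COBBS-CD rats (n=4; solvent-chow controls n=8) for 5 days ad libitum. Rats were killed by decapitation and blood collected. Serum triglycerides were assayed by an automated method and compared with controls; ± values are SD.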

Rattus norvegicus [4] = experiment: Hypolipidemic activity in COBBS-CD rat assessed as reduction in serum sterol level at 0.1% administered with chow diet after 5 days relative to control
Procedure, shortened: (§2)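 Male COBBS-CD rats, four per treated group and eight per control group. The compound was mixed into ground rat chow at 0.1, 0.03 or 0.01% w/w (about 100, 30 and 10 mg/kg). Control chow received only the mixing solvent (methanol-chloroform 1:3 v/v). Food and water were ad libitum for 5 days, then rats were decapitated and blood collected. Serum sterols were measured by an automated method and expressed relative to controls; ± values are SD.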

Rattus norvegicus [5] = experiment: Hypolipidemic activity in COBBS-CD rat assessed as reduction in serum triglyceride level at 0.01% administered with chow diet after 5 days relative to control; procedure, shortened: as §1
Rattus norvegicus [6] = experiment: Hypolipidemic activity in COBBS-CD rat assessed as reduction in serum triglyceride level at 0.03% administered with chow diet after 5 days relative to control; procedure, shortened: as §1
Rattus norvegicus [7] = experiment: Hypolipidemic activity in COBBS-CD rat assessed as reduction in serum sterol level at 0.03% administered with chow diet after 5 days relative to control; procedure, shortened: as §2
Rattus norvegicus [8] = experiment: Hypolipidemic activity in COBBS-CD rat assessed as reduction in serum sterol level at 0.01% administered with chow diet after 5 days relative to control; procedure, shortened: as §2

Row | SMILES | Activity (Rattus norvegicus [1]) | Activity (Rattus norvegicus [2]) | Activity (Rattus norvegicus [3]) | Activity (Rattus norvegicus [4]) | Activity (Rattus norvegicus [5]) | Activity (Rattus norvegicus [6]) | Activity (Rattus norvegicus [7]) | Activity (Rattus norvegicus [8])
1 | CCOC(=O)C(C)(C)Oc1ccc(Cl)cc1 [CLOFIBRATE] | 19% | 58% | 30% | 0% | – | – | – | –
2 | O=C(O)C(Oc1ccc(Oc2ccccc2)cc1)c1ccc(Oc2ccc(Cl)cc2)cc1 (stereo not given) | – | – | 54% | 33% | 53% | 38% | 21% | 13%

Reference: ChEMBL document CHEMBL3244011, “(Aryloxy)[p-(aryloxy)phenyl]- and (aryloxy)[p-(arylthio)phenyl]acetic acids and esters as hypolipidemic agents” (1979)
